From ChEMBL document CHEMBL2203081 (Bioorg Med Chem Lett, 2012)

How the values were obtained:
[1] = molecular target: STE20/SPS1-related proline-alanine-rich protein kinase (Homo sapiens) (UniProt Q9UEW8); experiment: Inhibition of STK39 assessed as residual activity at 10 uM relative to control
[2] = test system: Mast/stem cell growth factor receptor Kit (Homo sapiens), P10721 [L576P]; experiment: Inhibition of KIT L576P mutant assessed as residual activity at 10 uM relative to control
[3] = molecular target: Glycogen synthase kinase-3 beta (Homo sapiens) (UniProt P49841); experiment: Inhibition of GSK3b assessed as residual activity at 1 uM
In short: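 Radioactivity-based enzymatic activity assay of the named kinase, run as part of a 131-kinase specificity panel at the National Centre for Protein Kinase Profiling (Dundee). Residual activity was read at the stated single inhibitor concentration.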

[4] = molecular target: Serine/threonine-protein kinase N2 (Homo sapiens) (UniProt Q16513); experiment: Inhibition of PKN2 assessed as residual activity at 10 uM relative to control
Serine/threonine-protein kinase N2 (Homo sapiens), sequence (Q16513 whole entry, looked up): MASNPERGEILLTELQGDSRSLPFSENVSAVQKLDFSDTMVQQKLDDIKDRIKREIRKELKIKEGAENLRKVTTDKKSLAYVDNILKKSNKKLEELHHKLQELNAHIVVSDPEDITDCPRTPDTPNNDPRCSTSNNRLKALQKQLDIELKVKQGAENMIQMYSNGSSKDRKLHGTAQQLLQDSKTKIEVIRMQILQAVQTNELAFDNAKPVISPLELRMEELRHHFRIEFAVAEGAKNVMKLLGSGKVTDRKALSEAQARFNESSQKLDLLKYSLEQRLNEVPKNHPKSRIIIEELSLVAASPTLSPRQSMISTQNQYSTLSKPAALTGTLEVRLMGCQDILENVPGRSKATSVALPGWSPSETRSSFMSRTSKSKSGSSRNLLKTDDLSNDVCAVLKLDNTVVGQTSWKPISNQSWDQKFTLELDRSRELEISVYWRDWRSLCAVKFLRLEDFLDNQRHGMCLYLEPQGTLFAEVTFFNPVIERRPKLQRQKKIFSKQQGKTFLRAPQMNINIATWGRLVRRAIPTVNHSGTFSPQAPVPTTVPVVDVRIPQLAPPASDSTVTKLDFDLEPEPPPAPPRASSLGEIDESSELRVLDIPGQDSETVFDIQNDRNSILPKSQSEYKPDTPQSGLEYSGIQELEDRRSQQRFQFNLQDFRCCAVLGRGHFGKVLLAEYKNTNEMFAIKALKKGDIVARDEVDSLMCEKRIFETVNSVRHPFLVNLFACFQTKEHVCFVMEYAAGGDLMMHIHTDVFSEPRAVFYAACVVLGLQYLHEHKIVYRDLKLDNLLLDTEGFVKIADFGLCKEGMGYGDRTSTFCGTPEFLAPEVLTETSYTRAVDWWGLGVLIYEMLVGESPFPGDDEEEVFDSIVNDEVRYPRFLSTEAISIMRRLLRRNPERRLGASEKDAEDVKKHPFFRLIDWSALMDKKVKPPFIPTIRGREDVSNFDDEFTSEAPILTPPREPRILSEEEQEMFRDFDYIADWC

[5] = molecular target: Citron Rho-interacting kinase (Homo sapiens) (UniProt O14578); experiment: Inhibition of CIT assessed as residual activity at 10 uM relative to control
[6] = molecular target: Ribosomal protein S6 kinase alpha-5 (Homo sapiens) (UniProt O75582); experiment: Inhibition of MSK1 assessed as residual activity at 10 uM
[7] = molecular target: Insulin receptor-related protein (Homo sapiens) (UniProt P14616); experiment: Inhibition of INSRR assessed as residual activity at 10 uM relative to control
Insulin receptor-related protein (Homo sapiens), sequence (P14616 27-742 limits assumed): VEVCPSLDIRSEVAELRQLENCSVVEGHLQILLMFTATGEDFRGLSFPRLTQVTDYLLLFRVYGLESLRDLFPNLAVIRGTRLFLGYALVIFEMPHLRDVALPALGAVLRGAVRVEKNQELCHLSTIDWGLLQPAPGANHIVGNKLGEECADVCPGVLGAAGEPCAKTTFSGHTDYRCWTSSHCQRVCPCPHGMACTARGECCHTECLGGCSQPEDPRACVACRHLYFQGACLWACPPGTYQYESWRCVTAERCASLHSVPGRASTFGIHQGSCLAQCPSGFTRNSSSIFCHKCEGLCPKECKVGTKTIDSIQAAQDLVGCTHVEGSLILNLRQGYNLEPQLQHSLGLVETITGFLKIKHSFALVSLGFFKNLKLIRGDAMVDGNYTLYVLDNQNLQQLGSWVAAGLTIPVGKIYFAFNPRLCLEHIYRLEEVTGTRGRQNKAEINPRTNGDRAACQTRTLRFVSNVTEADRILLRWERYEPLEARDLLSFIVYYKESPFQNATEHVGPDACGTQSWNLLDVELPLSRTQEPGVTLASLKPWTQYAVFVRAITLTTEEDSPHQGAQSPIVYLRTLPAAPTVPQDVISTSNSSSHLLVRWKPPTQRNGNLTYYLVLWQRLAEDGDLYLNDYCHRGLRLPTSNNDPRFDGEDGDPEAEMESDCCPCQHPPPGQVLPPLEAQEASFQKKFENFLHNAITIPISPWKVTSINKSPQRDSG
Insulin receptor-related protein (Homo sapiens), sequence (P14616 747-1297 limits assumed): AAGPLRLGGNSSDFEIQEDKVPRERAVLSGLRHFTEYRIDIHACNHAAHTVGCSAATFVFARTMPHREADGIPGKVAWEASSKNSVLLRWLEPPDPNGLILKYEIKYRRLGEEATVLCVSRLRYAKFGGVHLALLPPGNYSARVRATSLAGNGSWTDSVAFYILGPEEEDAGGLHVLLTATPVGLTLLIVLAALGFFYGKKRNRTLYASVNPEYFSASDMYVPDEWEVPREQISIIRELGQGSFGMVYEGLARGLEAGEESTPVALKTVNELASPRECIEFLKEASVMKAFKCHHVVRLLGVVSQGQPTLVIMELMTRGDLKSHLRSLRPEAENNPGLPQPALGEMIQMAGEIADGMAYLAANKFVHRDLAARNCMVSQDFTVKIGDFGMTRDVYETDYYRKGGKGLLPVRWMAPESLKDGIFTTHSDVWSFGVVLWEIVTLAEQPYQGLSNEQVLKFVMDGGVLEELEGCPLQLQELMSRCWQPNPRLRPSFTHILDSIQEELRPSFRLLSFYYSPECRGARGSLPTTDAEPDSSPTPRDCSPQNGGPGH

[8] = Inhibition of PHK assessed as residual activity at 10 uM
[9] = molecular target: Serine/threonine-protein kinase 33 (Homo sapiens) (UniProt Q9BYT3); experiment: Inhibition of STK33 assessed as residual activity at 1 uM
[10] = molecular target: Serine/threonine-protein kinase RIO2 (Homo sapiens) (UniProt Q9BVS4); experiment: Inhibition of RIOK2 assessed as residual activity at 10 uM relative to control
Serine/threonine-protein kinase RIO2 (Homo sapiens), sequence (Q9BVS4 whole entry, looked up, canonical isoform): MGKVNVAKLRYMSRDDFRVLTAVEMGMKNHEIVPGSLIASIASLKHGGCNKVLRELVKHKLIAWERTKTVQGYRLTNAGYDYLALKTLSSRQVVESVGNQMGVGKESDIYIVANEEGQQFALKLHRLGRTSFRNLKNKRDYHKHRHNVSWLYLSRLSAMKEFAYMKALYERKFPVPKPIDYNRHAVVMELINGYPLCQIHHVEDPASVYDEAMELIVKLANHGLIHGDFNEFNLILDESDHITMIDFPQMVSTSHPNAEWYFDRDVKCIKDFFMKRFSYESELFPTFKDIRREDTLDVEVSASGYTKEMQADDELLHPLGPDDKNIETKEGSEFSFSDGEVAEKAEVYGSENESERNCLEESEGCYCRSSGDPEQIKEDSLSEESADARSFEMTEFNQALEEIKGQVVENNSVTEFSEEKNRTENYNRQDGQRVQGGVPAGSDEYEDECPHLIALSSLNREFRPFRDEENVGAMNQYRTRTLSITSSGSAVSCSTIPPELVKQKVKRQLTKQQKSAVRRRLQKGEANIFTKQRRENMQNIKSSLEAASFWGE

[11] = molecular target: Casein kinase I isoform alpha-like (Homo sapiens) (UniProt Q8N752); experiment: Inhibition of CSNK1A1L assessed as residual activity at 10 uM relative to control
In short: (§1)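 Competition kinase-binding assay (KINOMEscan) across a non-redundant panel of 329 kinases beyond the radiometric panel; residual binding expressed relative to control.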

[12] = molecular target: Casein kinase I isoform gamma-2 (Homo sapiens) (UniProt P78368); experiment: Inhibition of CSNK1G2 assessed as residual activity at 10 uM relative to control; in short: as §1
[13] = test system: Receptor-type tyrosine-protein kinase FLT3 (Homo sapiens), P36888 [D835H]; experiment: Inhibition of FLT3 D835H mutant assessed as residual activity at 10 uM relative to control
[14] = molecular target: ALK tyrosine kinase receptor (Homo sapiens) (UniProt Q9UM73); experiment: Inhibition of ALK assessed as residual activity at 10 uM relative to control
ALK tyrosine kinase receptor (Homo sapiens), sequence (Q9UM73 19-1620 limits assumed): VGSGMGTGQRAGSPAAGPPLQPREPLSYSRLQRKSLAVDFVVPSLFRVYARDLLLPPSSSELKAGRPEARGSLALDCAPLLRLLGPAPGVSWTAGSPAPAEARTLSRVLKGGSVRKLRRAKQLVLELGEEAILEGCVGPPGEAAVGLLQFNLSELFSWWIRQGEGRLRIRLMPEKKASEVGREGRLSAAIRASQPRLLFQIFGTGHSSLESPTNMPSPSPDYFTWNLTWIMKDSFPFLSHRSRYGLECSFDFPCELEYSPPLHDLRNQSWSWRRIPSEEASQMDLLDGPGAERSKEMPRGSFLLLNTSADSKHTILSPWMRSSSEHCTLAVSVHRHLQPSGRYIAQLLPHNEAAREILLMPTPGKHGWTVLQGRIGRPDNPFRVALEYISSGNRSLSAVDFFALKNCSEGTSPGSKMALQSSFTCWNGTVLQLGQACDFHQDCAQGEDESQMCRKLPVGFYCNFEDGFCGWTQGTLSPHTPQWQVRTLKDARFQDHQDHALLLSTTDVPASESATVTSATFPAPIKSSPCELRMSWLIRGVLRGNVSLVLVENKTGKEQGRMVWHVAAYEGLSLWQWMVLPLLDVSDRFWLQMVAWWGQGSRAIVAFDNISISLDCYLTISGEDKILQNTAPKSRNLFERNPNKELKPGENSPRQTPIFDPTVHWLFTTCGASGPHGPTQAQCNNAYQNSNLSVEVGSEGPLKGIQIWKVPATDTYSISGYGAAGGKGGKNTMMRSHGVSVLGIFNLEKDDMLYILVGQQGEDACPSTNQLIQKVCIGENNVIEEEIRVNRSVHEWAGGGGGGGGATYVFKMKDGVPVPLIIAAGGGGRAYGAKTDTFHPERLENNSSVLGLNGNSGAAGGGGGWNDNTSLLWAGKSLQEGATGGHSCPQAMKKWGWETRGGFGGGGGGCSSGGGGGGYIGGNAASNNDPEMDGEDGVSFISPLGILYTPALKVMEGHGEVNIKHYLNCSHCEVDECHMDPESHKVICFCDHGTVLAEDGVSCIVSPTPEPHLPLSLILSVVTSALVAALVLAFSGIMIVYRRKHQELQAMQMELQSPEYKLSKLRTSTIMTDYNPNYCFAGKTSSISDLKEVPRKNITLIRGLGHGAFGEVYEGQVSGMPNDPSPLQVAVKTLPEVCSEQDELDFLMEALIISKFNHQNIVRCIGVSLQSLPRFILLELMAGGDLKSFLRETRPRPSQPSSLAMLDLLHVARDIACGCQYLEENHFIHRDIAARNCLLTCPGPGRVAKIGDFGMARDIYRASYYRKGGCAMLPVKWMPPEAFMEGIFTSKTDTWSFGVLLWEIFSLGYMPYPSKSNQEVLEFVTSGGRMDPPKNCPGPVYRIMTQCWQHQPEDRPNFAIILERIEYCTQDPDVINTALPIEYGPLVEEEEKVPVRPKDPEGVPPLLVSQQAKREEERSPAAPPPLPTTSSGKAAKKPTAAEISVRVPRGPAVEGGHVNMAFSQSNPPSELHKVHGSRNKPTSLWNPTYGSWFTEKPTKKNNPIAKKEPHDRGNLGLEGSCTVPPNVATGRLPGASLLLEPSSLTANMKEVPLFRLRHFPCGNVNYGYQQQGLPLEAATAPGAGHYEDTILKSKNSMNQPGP

[15] = molecular target: Calcium/calmodulin-dependent protein kinase type II subunit delta (Homo sapiens) (UniProt Q13557); experiment: Inhibition of CAMK2D assessed as residual activity at 10 uM relative to control
[16] = molecular target: Mitogen-activated protein kinase kinase kinase 9 (Homo sapiens) (UniProt P80192); experiment: Inhibition of MLK1 assessed as residual activity at 10 uM relative to control
[17] = molecular target: Mitogen-activated protein kinase 4 (Homo sapiens) (UniProt P31152); experiment: Inhibition of ERK4 assessed as residual activity at 10 uM relative to control
[18] = molecular target: Protein-tyrosine kinase 6 (Homo sapiens) (UniProt Q13882); experiment: Inhibition of BRK assessed as residual activity at 10 uM
Protein-tyrosine kinase 6 (Homo sapiens), sequence (Q13882 whole entry, looked up): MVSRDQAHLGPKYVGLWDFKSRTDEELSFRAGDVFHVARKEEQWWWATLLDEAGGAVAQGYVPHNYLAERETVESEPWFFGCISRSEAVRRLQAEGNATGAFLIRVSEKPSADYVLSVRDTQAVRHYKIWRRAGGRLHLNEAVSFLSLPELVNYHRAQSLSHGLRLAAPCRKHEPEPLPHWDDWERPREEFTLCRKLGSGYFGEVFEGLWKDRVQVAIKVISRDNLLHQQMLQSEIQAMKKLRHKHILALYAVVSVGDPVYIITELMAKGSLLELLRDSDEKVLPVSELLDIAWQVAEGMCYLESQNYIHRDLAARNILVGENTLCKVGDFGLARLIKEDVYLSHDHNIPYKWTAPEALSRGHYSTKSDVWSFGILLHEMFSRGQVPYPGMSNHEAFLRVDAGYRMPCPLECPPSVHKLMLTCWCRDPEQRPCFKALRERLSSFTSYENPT
In short: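 Radioactivity-based enzymatic assay against a panel of 131 kinases (Dundee profiling). Activity remaining was measured with compound present at the stated concentration.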

[19] = molecular target: T1, Ephrin type-B receptor 2 (Homo sapiens) (UniProt P29323); experiment: Inhibition of EPHB2 assessed as residual activity at 10 uM relative to control; in short: as §1
T1 sequence (whole entry): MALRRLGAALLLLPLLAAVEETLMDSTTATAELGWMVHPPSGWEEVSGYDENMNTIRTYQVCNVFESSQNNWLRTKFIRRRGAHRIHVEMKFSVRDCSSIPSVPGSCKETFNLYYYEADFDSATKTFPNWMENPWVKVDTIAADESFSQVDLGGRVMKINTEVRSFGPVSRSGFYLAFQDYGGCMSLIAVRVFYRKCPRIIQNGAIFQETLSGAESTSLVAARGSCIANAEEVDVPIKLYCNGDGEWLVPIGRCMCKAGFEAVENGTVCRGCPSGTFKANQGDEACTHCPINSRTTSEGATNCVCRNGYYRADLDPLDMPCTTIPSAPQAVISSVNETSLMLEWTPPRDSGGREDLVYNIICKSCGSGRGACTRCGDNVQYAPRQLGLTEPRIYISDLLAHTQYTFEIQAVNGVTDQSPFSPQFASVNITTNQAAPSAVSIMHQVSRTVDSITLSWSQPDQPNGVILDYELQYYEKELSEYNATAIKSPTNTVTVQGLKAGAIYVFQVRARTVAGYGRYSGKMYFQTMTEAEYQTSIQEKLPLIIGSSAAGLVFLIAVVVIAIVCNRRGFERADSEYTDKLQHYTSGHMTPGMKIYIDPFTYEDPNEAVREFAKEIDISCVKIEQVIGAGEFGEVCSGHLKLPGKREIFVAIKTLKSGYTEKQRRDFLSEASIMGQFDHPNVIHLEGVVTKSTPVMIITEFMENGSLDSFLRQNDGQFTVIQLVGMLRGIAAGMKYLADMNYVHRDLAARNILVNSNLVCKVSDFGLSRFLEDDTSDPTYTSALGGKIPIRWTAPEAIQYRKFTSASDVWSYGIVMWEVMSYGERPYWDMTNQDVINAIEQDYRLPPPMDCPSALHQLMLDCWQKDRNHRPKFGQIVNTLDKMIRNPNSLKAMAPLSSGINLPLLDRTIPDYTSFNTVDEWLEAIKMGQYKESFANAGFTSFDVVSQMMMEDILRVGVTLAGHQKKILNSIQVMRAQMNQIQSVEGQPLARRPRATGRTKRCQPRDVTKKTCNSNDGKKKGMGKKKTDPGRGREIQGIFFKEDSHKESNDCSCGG

O=C(Nc1cccnc1)c1cc(-c2ccnc(F)c2)ccc1OCc1ccccc1
Activity [1]: 63%
Activity [2]: 52%
Activity [3]: 119%
Activity [4]: 20%
Activity [5]: 48%
Activity [6]: 120%
Activity [7]: 71%
Activity [8]: 75%
Activity [9]: 64%
Activity [10]: 41%
Activity [11]: 40%
Activity [12]: 27%
Activity [13]: 13%
Activity [14]: 7.2%
Activity [15]: 64%
Activity [16]: 74%
Activity [17]: 59%
Activity [18]: 101%
Activity [19]: 71%
